Results gathered from unrelated publications.
Lines come from different studies, so protocols differ.
Target: Serine/threonine-protein kinase TAO3 (TAOK3, Homo sapiens, UniProt Q9H2K8)
One construct used (Q9H2K8 1-898): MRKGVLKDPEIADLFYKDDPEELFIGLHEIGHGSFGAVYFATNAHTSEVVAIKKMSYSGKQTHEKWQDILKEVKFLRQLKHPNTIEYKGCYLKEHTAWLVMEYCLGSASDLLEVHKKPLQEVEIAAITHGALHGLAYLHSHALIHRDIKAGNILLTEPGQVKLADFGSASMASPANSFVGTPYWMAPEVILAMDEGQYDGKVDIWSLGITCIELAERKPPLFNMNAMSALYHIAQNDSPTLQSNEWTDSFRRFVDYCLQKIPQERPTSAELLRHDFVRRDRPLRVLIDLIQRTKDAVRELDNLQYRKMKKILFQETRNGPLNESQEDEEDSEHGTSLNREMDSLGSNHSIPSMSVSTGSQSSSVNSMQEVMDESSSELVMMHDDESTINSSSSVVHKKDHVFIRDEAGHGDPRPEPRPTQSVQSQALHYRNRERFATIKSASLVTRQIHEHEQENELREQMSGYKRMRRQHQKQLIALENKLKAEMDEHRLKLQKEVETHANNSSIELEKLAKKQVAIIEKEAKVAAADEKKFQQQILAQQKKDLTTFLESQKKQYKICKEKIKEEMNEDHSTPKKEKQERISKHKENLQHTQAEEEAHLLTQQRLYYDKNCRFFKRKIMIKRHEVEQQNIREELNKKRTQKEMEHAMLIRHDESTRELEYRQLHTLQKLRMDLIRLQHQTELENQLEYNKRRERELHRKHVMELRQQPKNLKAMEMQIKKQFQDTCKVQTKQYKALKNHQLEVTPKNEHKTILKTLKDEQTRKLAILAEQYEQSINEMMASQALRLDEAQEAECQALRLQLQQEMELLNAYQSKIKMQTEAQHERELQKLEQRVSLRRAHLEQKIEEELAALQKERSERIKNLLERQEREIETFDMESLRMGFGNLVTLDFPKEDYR

COc1cc(-c2cc(-c3ccc(N4CCNCC4)cc3)cnc2C)cc(OC)c1OC  inhibition (enzyme activity; inhibitor; 0.1 µM): 3%
CN1CC(Oc2cnc(C#N)cc2-c2ccn3nc(NC(=O)C4CC4)cc3c2)C1  inhibition (enzyme activity; inhibitor; 1 µM): -4%
CC(C)(C)c1nc2c(s1)c1nc(N)ncc1c1ccc(NS(=O)(=O)c3c(F)cccc3F)c(F)c12  remaining activity (enzyme activity; inhibitor; radiometric; 1 µM): 87%
Nc1ncnc2occ(-c3ccc(NC(=O)Nc4cc(C(F)(F)F)ccc4F)cc3)c12  remaining signal (cell-free assay; inhibitor; 20 µM): 0.05%
CN(C)C(=O)Cn1cc(-c2nc(C3(c4ccc(-c5cnc(N)nc5)cc4)CC3)no2)cn1  remaining binding (cell-free assay; competition with immobilised ligand; 1 µM): 67%
O=C1Nc2ccc(Cl)cc2C1=Cc1cc(Cl)c(O)c(Cl)c1  remaining signal (cell-free assay; 0.5 µM): 50.6%
CC(=O)N1CCC(c2ccc(C(=O)NC3=NCCN3)cc2C(F)(F)F)CC1  remaining binding (cell-free assay; competition with immobilised ligand; 1 µM): 87%
CNC(=O)c1cc(Oc2ccc(NC(=O)Nc3ccc(Cl)c(C(F)(F)F)c3)cc2)ccn1  inhibition (enzyme activity; inhibitor; 0.3 µM): 77%
COc1ccc2c(c1)O[C@@H](c1ccc(OC)c(OC)c1)C[C@H]2NC(=O)C1(c2ccc3c(c2)OC(F)(F)O3)CC1  remaining binding (cell-free assay; competition with immobilised ligand; 1 µM): 91%
O=C(Nc1cnn(-c2csc(C(=O)NC3COC3)c2)c1)Nc1c(F)cccc1Cl  remaining activity (enzyme activity; inhibitor; 5 µM): 90.2%
Clc1ccc(Nc2nnc(Cc3ccncc3)c3ccccc23)cc1  remaining signal (cell-free assay; 0.5 µM): 99.9%
CCN(CC)c1ccc(C2=NNC(=O)CC2C)cc1[N+](=O)[O-] (stereo not shown)  remaining activity (enzyme activity; inhibitor; 10 µM): 95%
Cc1nc(C2CCN(C(=O)c3ccc(OC(F)(F)F)cc3N)CC2)c2ncc(N3CCN(C)CC3)cc2n1  remaining binding (cell-free assay; competition with immobilised ligand; 1 µM): 100%
COc1cc2c(Nc3ccc(Br)cc3F)ncnc2cc1OCC1CCN(C)CC1  remaining signal (cell-free assay; 0.5 µM): 98.4%
CCC(=N\O)/C(C)=C/c1ccc(F)cc1  remaining binding (cell-free assay; competition with immobilised ligand; 1 µM): 86%
COc1cc2c(N3CCN(C(=O)Nc4ccc(OC(C)C)cc4)CC3)ncnc2cc1OCCCN1CCCCC1  remaining signal (cell-free assay; 0.5 µM): 96.8%
Cc1ccc(Nc2nccc(N(C)c3ccc4c(C)n(C)nc4c3)n2)cc1S(N)(=O)=O  inhibition (enzyme activity; inhibitor; 0.3 µM): 60%
Cc1cc(NC(=O)c2cccc3cc(-c4cccc5[nH]nc(N)c45)ccc23)ccc1F  activity vs control (enzyme activity; inhibitor; 0.1 µM): 96%
Cc1ccc(C(=O)Nc2ccc(CN3CCN(C)CC3)c(C(F)(F)F)c2)cc1C#Cc1cnc2cccnn12  remaining activity (enzyme activity; inhibitor; 23.5 nM): 28%
CC(C)(O)[C@H]1CC[C@H](Nc2ccc3ncc(-c4cccc(C(F)(F)F)c4)n3n2)CC1  remaining activity (enzyme activity; inhibitor; 1 µM): 75.1%
CS(=O)(=O)CCNCc1ccc(-c2ccc3ncnc(Nc4ccc(OCc5cccc(F)c5)c(Cl)c4)c3c2)o1  remaining signal (cell-free assay; 0.5 µM): 101%
CCOCCn1cc(C(=O)Nc2ccc(-n3nc(-c4cccnc4)cc3C(F)(F)F)cn2)ccc1=O  remaining binding (cell-free assay; competition with immobilised ligand; 1 µM): 66%
